The results in this text go back to ChEMBL document CHEMBL4330143, “Maximizing ER-α Degradation Maximizes Activity in a Tamoxifen-Resistant Breast Cancer Model: Identification of GDC-0927” (ACS Med Chem Lett, 2019).

Calls of active or inactive are those of the source. The calls are words filed in the database; no cut-off is given here.

Series [1] relates to MCF7. Put plainly: Antiproliferative activity against human MCF7 cells after 5 days by CellTiter-Glo assay. The note with it: MCF7, 120 h. On the technique in general: ATP-based viability assays read luminescence as a measure of living cells.
For the next series, the target named is T1, Estrogen receptor (Homo sapiens, UniProt P03372).
T1 sequence (P03372 whole entry): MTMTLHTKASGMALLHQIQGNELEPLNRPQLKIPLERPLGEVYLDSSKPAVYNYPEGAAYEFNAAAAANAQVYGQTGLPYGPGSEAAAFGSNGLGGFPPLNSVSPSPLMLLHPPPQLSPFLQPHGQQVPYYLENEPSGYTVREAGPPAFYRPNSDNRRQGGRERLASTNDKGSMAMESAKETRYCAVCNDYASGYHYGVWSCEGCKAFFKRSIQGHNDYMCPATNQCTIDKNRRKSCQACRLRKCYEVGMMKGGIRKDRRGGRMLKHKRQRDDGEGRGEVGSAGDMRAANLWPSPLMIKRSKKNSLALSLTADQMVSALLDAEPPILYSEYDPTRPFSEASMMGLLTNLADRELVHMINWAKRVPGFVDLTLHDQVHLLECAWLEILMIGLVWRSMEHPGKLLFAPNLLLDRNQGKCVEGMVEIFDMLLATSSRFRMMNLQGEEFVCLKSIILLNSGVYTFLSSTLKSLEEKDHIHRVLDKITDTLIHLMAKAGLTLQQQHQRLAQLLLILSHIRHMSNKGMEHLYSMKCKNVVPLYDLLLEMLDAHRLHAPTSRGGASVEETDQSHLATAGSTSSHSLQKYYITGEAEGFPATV
Put plainly: Induction of ERalpha degradation in human MCF7 cells assessed as decrease in ERalpha protein level after 4 hrs by InCell Western assay. Type of series: cell-based.

The nature of series [2]: AUC in mouse at 10 mg/kg, po. The note with it: in vivo. Type of series: ADME, organism-based.
The test system of series [3] is Rattus norvegicus. The series can be described thus: In vivo agonist activity at ERalpha in CD-IGS rat assessed as increase in uterine weight at 60 mg/kg, po for 3 consecutive days measured at 24 hrs post last dose. It is filed as functional, organism-based.
Series [4] in a line: Cmax in nude mouse xenografted with tamoxifen-resistant human MCF7 cells at 100 mg/kg, po daily for 28 days measured on day 28 post last dose. It is filed as ADME, organism-based. More on the design: dose 100 mg/kg, route oral. The note with it: in vivo. The procedure, abridged: (§1)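 Tamoxifen-resistant MCF-7 xenograft mice carrying subcutaneous 0.72 mg estradiol pellets. Plasma pharmacokinetics sampled on day 28 of the study, at take-down.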
Background: In xenograft studies the graft and the host belong to different species.

Series [5] is described as follows: Unbound Cmax in nude mouse xenografted with tamoxifen-resistant human MCF7 cells at 100 mg/kg, po daily for 28 days measured on day 28 post last dose. To be noted: in vivo, 672 h. It is filed as ADME, organism-based. The procedure, abridged: as §1
Series [6] can be described thus: Unbound AUC (0 to 24 hrs) in nude mouse xenografted with tamoxifen-resistant human MCF7 cells at 100 mg/kg, po daily for 28 days measured on day 28 post last dose. Type of series: ADME, organism-based. To be noted: in vivo. The procedure, abridged:
as §1

The subject of series [7] is MCF7. The series can be described thus: Antitumor activity against tamoxifen-resistant human MCF7 cells xenografted in nude mouse at 100 mg/kg, po daily for 28 days. It is filed as functional, organism-based. The procedure, abridged:
(§2)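 Tamoxifen-resistant MCF-7 tumours grown subcutaneously in mice, with estradiol supplied from subcutaneous 0.72 mg estradiol pellets.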

Series [8] in a line: AUC (0 to 24 hrs) in nude mouse xenografted with tamoxifen-resistant human MCF7 cells at 100 mg/kg, po daily for 28 days measured on day 28 post last dose. The note with it: in vivo. It is filed as ADME, organism-based. More on the design: time < 24 hr, dose 100 mg/kg, route oral. The gist of the method:
as §1

The nature of series [9]: Oral bioavailability in rat at 10 mg/kg daily for 3 days measured on day 3 post last dose. It is filed as ADME, organism-based. To be noted: in vivo.
Another series relates to Mus musculus. Put plainly: In vivo induction of ERalpha degradation in tumor of nude mouse xenografted with tamoxifen-resistant human MCF7 cells at 100 mg/kg, po daily for 28 days measured on day 28 post last dose. Type of series: functional, organism-based. The gist of the method:
as §2

A short description of series [10]: Unbound fraction in mouse plasma. It is filed as ADME, cell-free.
Series [11] is described as follows: Clearance in rat at 10 mg/kg, po daily for 3 days measured on day 3 post last dose. It is filed as ADME, organism-based. To be noted: in vivo.
Series [12] can be described thus: AUC in rat at 10 mg/kg, po daily for 3 days measured on day 3 post last dose. It is filed as ADME, organism-based. The note with it: in vivo.
Series [13] has as its system Rattus norvegicus. The series can be described thus: In vivo inverse agonist activity at ERalpha in CD-IGS rat assessed as decrease in uterine weight at 10 mg/kg, po for 3 consecutive days measured at 24 hrs post last dose. It is filed as functional, organism-based. The procedure, abridged:
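Rat uterine wet weight assay run in agonist mode, with no ethynyl estradiol added. Oral dosing at 10 mg/kg for 3 days. Uterine weights compared with those of vehicle-treated animals.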

By IC50 is commonly meant the point on the concentration scale where inhibition reaches its midpoint. Consider `CC1=C(c2cccc(O)c2)C(c2ccc(OCCN3CC[C@@H](C(F)F)C3)cc2)Oc2ccc(O)cc21` (some centres undefined), for which the IC50 in the series with MCF7 [1] was 400 pM; on Estrogen receptor it was 200 pM.

The AUC is concentration integrated over time. As to `CC1=C(c2cccc(O)c2)C(c2ccc(OCCN3CC[C@@H](CF)C3)cc2)Oc2ccc(O)cc21` (some centres undefined), the IC50 in the series on MCF7 [1] came out at 200 pM; at Estrogen receptor, 100 pM. Further, the AUC in [2] came out at 40 ng·h/mL.

`CC1=C(c2cccc(O)c2)C(c2ccc(OC[C@H](C)N3CC(CF)C3)cc2)Oc2ccc(O)cc21` (some centres undefined): the results for the IC50 in the series on MCF7 [1] and at Estrogen receptor were 300 pM and 200 pM, respectively.

Take `CC/C(=C(\c1ccccc1)c1ccc(OCCN(C)C)cc1)c1ccccc1`: in the series with Rattus norvegicus [3], the result was Active.

As a reminder, the Cmax is the maximum level reached in the sampled fluid or tissue. As usually defined, the bioavailability is dose-corrected exposure relative to a reference, in per cent. Higher therefore signals much systemic uptake. What is called CL/F is clearance divided by bioavailability, as obtained after extravascular dosing. `CC1=C(c2cccc(O)c2)[C@H](c2ccc(OC[C@H](C)N3CC[C@@H](C)C3)cc2)Oc2ccc(O)cc21` showed a Cmax in series [4] of 1300 ng/mL. Moreover, the fCmax in series [5] came to 0.021 µg/mL. Moreover, the fAUC in [6] is 190 ng·h/mL. Further, in the series on MCF7 [7], the result was inactive. Also, the AUC at 24 h in series [8] was 12000 ng·h/mL. In series [9], this compound returned a bioavailability of less than 15%. The result in the series with Mus musculus was Active. This compound came in with a Fu in [10] of 1.6%. This compound also came in with a CL/F in [11] greater than 60 mL/min/kg.

For the compound `CC1=C(c2ccc(C#N)cc2)C(c2ccc(OCCN3CC(CF)C3)cc2)Oc2ccc(O)cc21` (centres undefined), the IC50 is 300 pM in the series on MCF7 [1] and 200 pM on Estrogen receptor.

`CC1=C(c2cccc(O)c2)C(c2ccc(OCCN3CC[C@@H](C#N)C3)cc2)Oc2ccc(O)cc21` (some centres undefined): the IC50 with MCF7 [1] came out at 3600 pM; on Estrogen receptor it was 800 pM.

Consider `CC1=C(c2cccc(O)c2)C(c2ccc(OCCN3CCC[C@H]3CF)cc2)Oc2ccc(O)cc21` (some centres undefined), for which the results for the IC50 in the series on MCF7 [1] and at Estrogen receptor were 1400 pM and 200 pM, respectively.

For `CC1=C(c2cccc(O)c2)C(c2ccc(OCCN3CC(CF)C3)cc2)Oc2ccc(O)cc21` (centres undefined), in the series on MCF7 [1], the IC50 came out at 200 pM. The compound also returned an AUC in [2] of 160 ng·h/mL.

For the compound `CC1=C(c2ccc(F)cc2)[C@H](c2ccc(OCCN3CC(CF)C3)cc2)Oc2ccc(O)cc21`, the Cmax in [4] was 2300 ng/mL. For the same compound, the fCmax in series [5] amounted to 0.009 µg/mL. In the series on MCF7 [1], this compound registered an IC50 of 200 pM. Also, in [6], the fAUC is 80 ng·h/mL. For the same compound, the result in the series on MCF7 [7], in the series with Mus musculus and in the series on Rattus norvegicus [13] was Active. The AUC at 24 h in series [8] worked out at 21000 ng·h/mL. The AUC at 72 h in series [12] worked out at 1900 ng·h/mL. For the same compound, the bioavailability in [9] is 42%. This compound also came in with a Fu in series [10] of 0.4%. This compound also came in with a CL/F in [11] of 36 mL/min/kg.

In the case of `COC[C@@H]1CCN(CCOc2ccc(C3Oc4ccc(O)cc4C(C)=C3c3cccc(O)c3)cc2)C1` (some centres undefined), the IC50 with MCF7 [1] was determined as 400 pM; on Estrogen receptor it was 300 pM.
